# Reference: ChEMBL document CHEMBL1140436, “Synthesis, biological activity, and preliminary pharmacokinetic evaluation of analogues of a phosphosulfomannan angiogenesis inhibitor (PI-88)” (J Med Chem, 2005)
# pIC50, pKd: −log10 of the molar value.
# How the values were obtained:
# Human alphaherpesvirus 1 [1] = experiment: Inhibition of HSV1 infection; format: functional, organism-based, Human herpesvirus 1 strain KOS; settings: Human alphaherpesvirus 1, KOS321
# Heparanase = target: T1, Heparanase (Homo sapiens, UniProt Q9Y251); experiment: Inhibitory activity against human platelet heparanase by Microcon ultrafiltration assay
# T1 sequence (Q9Y251 whole entry): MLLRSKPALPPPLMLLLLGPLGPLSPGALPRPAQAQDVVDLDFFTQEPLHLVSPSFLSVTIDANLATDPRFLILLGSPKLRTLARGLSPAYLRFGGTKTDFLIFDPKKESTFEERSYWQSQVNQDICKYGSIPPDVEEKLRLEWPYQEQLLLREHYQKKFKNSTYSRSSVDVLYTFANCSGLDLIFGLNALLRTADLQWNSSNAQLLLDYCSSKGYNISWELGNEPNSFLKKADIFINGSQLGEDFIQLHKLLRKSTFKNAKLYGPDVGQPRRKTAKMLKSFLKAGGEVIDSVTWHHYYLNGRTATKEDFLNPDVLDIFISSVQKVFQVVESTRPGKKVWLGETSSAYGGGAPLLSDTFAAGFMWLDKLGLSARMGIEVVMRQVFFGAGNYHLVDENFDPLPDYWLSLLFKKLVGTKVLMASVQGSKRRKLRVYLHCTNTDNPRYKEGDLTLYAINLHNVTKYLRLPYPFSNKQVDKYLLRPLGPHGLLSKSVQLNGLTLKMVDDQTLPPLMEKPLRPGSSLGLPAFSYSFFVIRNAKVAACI
# Summary of the method: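 Platelet-derived heparanase (100 ng) in 40 mM acetate pH 5.0, 0.1 mg/mL BSA with inhibitor, preequilibrated 10 min at 22 °C. Started with 5 μM [3H]HS, 4 h at 22 °C. Cleaved fragments separated by 10 kDa ultrafiltration and counted; activity = 4 h minus time-0 filtrate, compared with inhibitor-free control. IC50.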
# [2] = Area under curve (0-12h) male Sprague-Dawley rat administered with 2.5 mg/kg, iv; format: ADME, organism-based; set-up: time < 12 hr, dose 2.5 mg/kg, route intravenous; settings: in vivo
# Summary of the method: (§1)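 Plasma sampled predose to 48 h, counted in triplicate by liquid scintillation, no decay correction; <3× background excluded. Apparent parameters from notionally linear log-concentration phase; mean ± SD, n = 4.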
# [3] = target: Fibroblast growth factor 1 (Homo sapiens, UniProt P05230); experiment: Binding affinity for FGF1 by BIAcore solution affinity assay
# Chain of Fibroblast growth factor 1 (P05230 whole entry): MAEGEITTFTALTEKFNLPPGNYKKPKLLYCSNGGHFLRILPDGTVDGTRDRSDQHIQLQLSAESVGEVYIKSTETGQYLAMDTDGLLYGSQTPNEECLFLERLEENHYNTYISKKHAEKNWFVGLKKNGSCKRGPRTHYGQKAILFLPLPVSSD
# Summary of the method: (§2)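 Surface plasmon resonance solution affinity assay: growth factor preequilibrated with ligand in solution, then injected; specific binding after background subtraction converted to free protein concentration under mass-transport conditions. Kd derived assuming 1:1 stoichiometry; duplicates averaged where measured.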
# Human alphaherpesvirus 1 [4] = experiment: Inhibition of cell to cell spread of HSV1; format: functional, organism-based, Human herpesvirus 1 strain KOS; settings: Human alphaherpesvirus 1, KOS321
# Summary of the method: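 African green monkey kidney monolayers infected with HSV-1 KOS321, then 5-fold compound dilutions (0.032–20 μM) in serum-free overlay for 3 days at 37 °C. Area of 20 plaques measured from images, expressed relative to mock-treated cells. IC50 derived.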
# [5] = Volume of distribution in male Sprague-Dawley rat administered with 2.5 mg/kg, iv; format: ADME, organism-based; set-up: dose 2.5 mg/kg, route intravenous; settings: in vivo, read-out: Vdss; summary of the method: as §1
# [6] = target: Fibroblast growth factor 2 (Homo sapiens, UniProt P09038); experiment: Binding affinity for FGF2 by BIAcore solution affinity assay; summary of the method: as §2
# Chain of Fibroblast growth factor 2 (P09038 143-288 limits assumed): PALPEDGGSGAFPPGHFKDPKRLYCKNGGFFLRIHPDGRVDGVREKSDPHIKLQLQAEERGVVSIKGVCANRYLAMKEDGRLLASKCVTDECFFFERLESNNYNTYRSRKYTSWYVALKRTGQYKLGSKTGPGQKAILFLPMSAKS
# [7] = Clearance in male Sprague-Dawley rat administered with 2.5 mg/kg, iv; format: ADME, organism-based; set-up: dose 2.5 mg/kg, route intravenous; settings: in vivo; summary of the method: as §1
# [8] = target: T2, Vascular endothelial growth factor A, long form (Homo sapiens, UniProt P15692); experiment: Binding affinity for VEGF by BIAcore solution affinity assay; summary of the method: as §2
# T2 sequence (P15692 whole entry): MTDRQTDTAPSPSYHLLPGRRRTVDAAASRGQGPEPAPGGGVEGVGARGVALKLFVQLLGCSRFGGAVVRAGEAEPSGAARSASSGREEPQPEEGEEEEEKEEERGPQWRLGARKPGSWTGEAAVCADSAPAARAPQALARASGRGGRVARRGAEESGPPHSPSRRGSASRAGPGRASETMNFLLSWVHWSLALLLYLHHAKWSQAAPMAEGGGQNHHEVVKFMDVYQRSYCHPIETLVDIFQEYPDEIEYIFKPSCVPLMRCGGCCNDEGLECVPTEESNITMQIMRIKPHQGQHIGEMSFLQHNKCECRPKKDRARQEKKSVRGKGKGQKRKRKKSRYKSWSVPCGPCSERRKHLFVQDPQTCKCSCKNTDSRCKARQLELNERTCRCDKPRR
# Rattus norvegicus = experiment: Plasma concentration in male Sprague-Dawley rat administered with 2.5 mg/kg, iv; format: ADME, organism-based; set-up: dose 2.5 mg/kg, route intravenous; settings: in vivo; summary of the method: as §1
# [9] = Half life in male Sprague-Dawley rat administered with 2.5 mg/kg, iv; format: ADME, organism-based; set-up: dose 2.5 mg/kg, route intravenous; settings: in vivo; summary of the method: as §1
pIC50 (Human alphaherpesvirus 1 [1]),pIC50 (Heparanase),AUC(0-t) at 12 h [2] [ng·h/mL],pKd [3],pIC50 (Human alphaherpesvirus 1 [4]),Vd [5] [L],pKd [6],clearance [7] [mL/min/kg],pKd [8],Cp (Rattus norvegicus) [µg/mL],half-life [9] [min],Structure (SMILES)
5.70,5.73,6500,9.41,5.52,0.0551,7.08,6.33,8.14,14,47.4,O=C(CCCC[C@@H]1SC[C@@H]2NC(=O)N[C@@H]21)NCCCCCC(=O)N[C@H]1O[C@H](CO)[C@@H](O)[C@H](O)[C@@H]1O[C@H]1O[C@H](CO)[C@@H](O)[C@H](O[C@H]2O[C@H](CO)[C@@H](O)[C@H](O[C@H]3O[C@H](CO)[C@@H](O)[C@H](O[C@H]4O[C@H](CO)[C@@H](O)[C@H](O)[C@@H]4O)[C@@H]3O)[C@@H]2O)[C@@H]1O
5.15,5.69,–,9.18,5.30,–,6.95,–,8.15,–,–,O=C(COc1ccccc1)N[C@H]1O[C@H](CO)[C@@H](O)[C@H](O)[C@@H]1O[C@H]1O[C@H](CO)[C@@H](O)[C@H](O[C@H]2O[C@H](CO)[C@@H](O)[C@H](O[C@H]3O[C@H](CO)[C@@H](O)[C@H](O[C@H]4O[C@H](CO)[C@@H](O)[C@H](O)[C@@H]4O)[C@@H]3O)[C@@H]2O)[C@@H]1O
6.00,5.79,29700,9.84,6.40,0.0229,7.17,1.39,8.77,35.6,66,CCCCCCCCO[C@H]1O[C@H](CO)[C@@H](O)[C@H](O)[C@@H]1O[C@H]1O[C@H](CO)[C@@H](O)[C@H](O[C@H]2O[C@H](CO)[C@@H](O)[C@H](O[C@H]3O[C@H](CO)[C@@H](O)[C@H](O[C@H]4O[C@H](CO)[C@@H](O)[C@H](O)[C@@H]4O)[C@@H]3O)[C@@H]2O)[C@@H]1O
5.70,5.74,12600,9.92,6.00,0.0384,7.07,3.32,8.77,20.5,49.8,OC[C@H]1O[C@H](O[C@@H]2[C@H](O)[C@@H](O[C@@H]3[C@H](O)[C@@H](O[C@@H]4[C@H](O)[C@@H](O[C@@H]5[C@@H](OCc6ccccc6)O[C@H](CO)[C@@H](O)[C@@H]5O)O[C@H](CO)[C@H]4O)O[C@H](CO)[C@H]3O)O[C@H](CO)[C@H]2O)[C@@H](O)[C@@H](O)[C@@H]1O
